# According to ChEMBL document CHEMBL1137208, “2-(1-adamantyl)-4-(thio)chromenone-6-carboxylic acids: potent reversible inhibitors of human steroid sulfatase” (J Med Chem, 2004):
# Key:
# Steryl-sulfatase [1] = molecular target: T1, Steryl-sulfatase (Homo sapiens, UniProt P08842); assay: Inhibitory activity against human steroid sulfatase
# T1 sequence (P08842 whole entry): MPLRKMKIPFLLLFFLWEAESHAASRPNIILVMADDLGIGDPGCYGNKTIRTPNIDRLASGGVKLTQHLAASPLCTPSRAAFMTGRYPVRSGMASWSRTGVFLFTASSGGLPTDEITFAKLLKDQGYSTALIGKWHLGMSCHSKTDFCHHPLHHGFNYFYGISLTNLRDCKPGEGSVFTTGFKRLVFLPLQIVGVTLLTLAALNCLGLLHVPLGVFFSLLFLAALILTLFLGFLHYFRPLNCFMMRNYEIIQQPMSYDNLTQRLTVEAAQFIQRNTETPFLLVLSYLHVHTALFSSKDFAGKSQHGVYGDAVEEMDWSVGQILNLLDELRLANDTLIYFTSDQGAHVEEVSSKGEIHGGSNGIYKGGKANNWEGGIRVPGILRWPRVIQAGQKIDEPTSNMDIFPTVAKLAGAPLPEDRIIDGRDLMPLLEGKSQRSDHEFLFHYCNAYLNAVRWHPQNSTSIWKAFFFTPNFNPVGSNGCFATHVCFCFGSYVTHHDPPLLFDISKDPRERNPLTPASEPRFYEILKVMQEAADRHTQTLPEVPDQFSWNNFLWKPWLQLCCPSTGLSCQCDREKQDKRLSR
# Procedure, shortened: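 Highly purified human STS from stably transfected recombinant CHO cells (purity >95%). Substrate 0.5 mM 4-methylumbelliferyl sulfate, pH 7.5, 37 °C. 4-Methylumbelliferone formed was read by fluorescence after alkalization. Inhibitors were added at graded concentrations from ethanol stocks (final ethanol ≤2%). Ki came from turnover at several substrate and inhibitor levels, using a Hanes plot and a Km/Vmax vs I replot.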
# Steryl-sulfatase [2] = molecular target: T1, Steryl-sulfatase; assay: Inhibitory activity against human steroid sulfatase over-expressed in CHO cells; format: functional, cell-based
# Procedure, shortened: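 Live CHO cells stably expressing human STS, 30 000/well, adhered overnight in phenol red-free RPMI 1640 with 10% FCS. Cells were treated with graded inhibitor for 24 h. Medium was then replaced with the same concentrations plus 0.5 mM 4-MUS for 4 h at 37 °C. Supernatant was stopped at pH 10.4 and read at ex 355/em 460 nm. Signal was normalized to sulforhodamine B protein. Triplicates; IC50 is 50% inhibition.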
smiles,measurement,setting,value
NS(=O)(=O)Oc1ccc2oc(C34CC5CC(CC(C5)C3)C4)cc(=O)c2c1,Ki,Steryl-sulfatase [1],0.19 µM
same,IC50,Steryl-sulfatase [2],0.026 µM
NC(=O)c1ccc2oc(C34CC5CC(CC(C5)C3)C4)cc(=O)c2c1,Ki,Steryl-sulfatase [1],> 50 µM
same,IC50,Steryl-sulfatase [2],> 30 µM
O=C(O)c1ccc2oc(C34CC5CC(CC(C5)C3)C4)cc(=O)c2c1,Ki,Steryl-sulfatase [1],0.5 µM
same,IC50,Steryl-sulfatase [2],9.4 µM
COC(=O)c1ccc2oc(C34CC5CC(CC(C5)C3)C4)cc(=O)c2c1,Ki,Steryl-sulfatase [1],> 50 µM
same,IC50,Steryl-sulfatase [2],> 30 µM
O=C(O)c1ccc2sc(C34CC5CC(CC(C5)C3)C4)cc(=O)c2c1,Ki,Steryl-sulfatase [1],0.53 µM
same,IC50,Steryl-sulfatase [2],0.18 µM
O=C(CO)c1ccc2oc(C34CC5CC(CC(C5)C3)C4)cc(=O)c2c1,Ki,Steryl-sulfatase [1],3.2 µM
same,IC50,Steryl-sulfatase [2],> 30 µM
O=C(O)C(=O)c1ccc2oc(C34CC5CC(CC(C5)C3)C4)cc(=O)c2c1,Ki,Steryl-sulfatase [1],2.2 µM
same,IC50,Steryl-sulfatase [2],12.3 µM
O=Cc1ccc2oc(C34CC5CC(CC(C5)C3)C4)cc(=O)c2c1,Ki,Steryl-sulfatase [1],> 20 µM
same,IC50,Steryl-sulfatase [2],> 30 µM
NS(=O)(=O)Oc1ccc2sc(C34CC5CC(CC(C5)C3)C4)cc(=O)c2c1,Ki,Steryl-sulfatase [1],0.21 µM
same,IC50,Steryl-sulfatase [2],0.024 µM
N#Cc1ccc2sc(C34CC5CC(CC(C5)C3)C4)cc(=O)c2c1,Ki,Steryl-sulfatase [1],> 50 µM
same,IC50,Steryl-sulfatase [2],> 30 µM
O=C(O)Cc1ccc2oc(C34CC5CC(CC(C5)C3)C4)cc(=O)c2c1,Ki,Steryl-sulfatase [1],> 50 µM
same,IC50,Steryl-sulfatase [2],> 30 µM
O=c1cc(C23CC4CC(CC(C4)C2)C3)oc2ccc(CO)cc12,Ki,Steryl-sulfatase [1],32 µM
same,IC50,Steryl-sulfatase [2],~30 µM
C[C@]12CC[C@@H]3c4ccc(OS(N)(=O)=O)cc4CC[C@H]3[C@@H]1CCC2=O [EMATE],IC50,Steryl-sulfatase [2],0.02 µM
